Experimental data gathered from unrelated publications.
Protocols differ between the studies behind these lines.
SCN5A: Sodium channel protein type 5 subunit alpha (SCN5A, Homo sapiens, UniProt Q14524)
Genome polyprotein protease: Genome polyprotein, protease (ZIKV, UniProt A0A024B7W1)
CDK2 with cyclin E1: Cyclin-dependent kinase 2, with cyclin E1 (CDK2, Homo sapiens, UniProt P24941)

CCCCCCCCCCCCCC(=O)O[C@@H]1[C@@H](C)[C@@]2(O)[C@@H](C=C(CO)C[C@]3(O)C(=O)C(C)=C[C@@H]23)[C@@H]2C(C)(C)[C@]12OC(C)=O
IC50 (Proteinase-activated receptor 1 (F2R, Homo sapiens, UniProt P25116); calcium signal; antagonist): 0.00747 µM

COc1cc(NC(=O)C(=O)[C@H](CC(C)C)NC(=O)[C@H](CC(C)C)NC(=O)[C@H](CC(C)C)NC(=O)OCc2ccccc2)cc(OC)c1
IC50 (Proteasome component C5/PSMB5, chymotrypsin-like site (Homo sapiens, UniProt P20618+P28074); enzyme activity in cells; inhibitor): 0.0251 µM

COc1cc(C(=O)N2CC[C@@H](O)[C@@H](N)C2)cc2nc(-c3cc4ccccc4n3CC3CC3)n(C)c12
IC50 (SCN5A; ion current; inhibitor): 39.8 µM

COCCn1c2nc(=O)n(-c3ccccc3)c(=O)c-2nc2ccccc21
IC50 (Genome polyprotein, methyltransferase (ZIKV, UniProt A0A024B7W1); enzyme activity; inhibitor; TR-FRET): 6.8 µM

C[C@H]1COCCN1c1nc(NCc2cccnc2C(F)(F)F)c2cccnc2n1
IC50 (SCN5A; ion current; inhibitor): > 33 µM

COc1ncccc1NS(=O)(=O)c1ccc(S(=O)(=O)F)c2c1CCNC2
IC50 (RALB (Homo sapiens, UniProt P11234, Y82F); cell-free assay; inhibitor; fluorescence): > 100 µM

COc1cc2oc(-c3ccc(O)c(O)c3)cc(=O)c2c(O)c1O
IC50 (Genome polyprotein protease; enzyme activity; inhibitor; pH 8.5): 5 µM

CC(C)C[C@H]1C(=O)N2CCC[C@H]2[C@]2(O)O[C@](NC(=O)[C@@H]3C=C4c5cccc6[nH]c(Br)c(c56)C[C@H]4N(C)C3)(C(C)C)C(=O)N12
IC50 (5-hydroxytryptamine receptor 7 (HTR7, Homo sapiens, UniProt P34969); cAMP; antagonist): 0.08 µM

CCCCCCCCCCCCCCCCOC[C@H](COP(=O)([O-])OCC[N+](C)(C)C)OC(C)=O
IC50 (Platelet-activating factor receptor (PTAFR, Homo sapiens, UniProt P25105); ligand displacement; radioligand): 0.00027 µM

COc1c(-c2ccc3c(c2)OCO3)oc2c(ccc3occc32)c1=O
IC50 (CDK2 with cyclin E1; enzyme activity; inhibitor; ADP detection): > 100 µM

C[C@H](N)Cn1ncc2ccc3c(c21)CCCO3
IC50 (5-hydroxytryptamine receptor 6 (HTR6, Homo sapiens, UniProt P50406); ligand displacement; radioligand): 19.6 µM

O=c1c(O)c(-c2cc(O)c(O)c(O)c2)oc2cc(O)cc(O)c12
IC50 (Genome polyprotein protease; enzyme activity; inhibitor; FRET; pH 7): 22 µM

N=C1CCCN1Cc1[nH]c(=O)[nH]c(=O)c1Br
IC50 (Thymidine phosphorylase (Homo sapiens, UniProt P19971); enzyme activity; inhibitor): 0.0027 µM

COc1c(-c2ccccc2)oc2c(ccc3occc32)c1=O
IC50 (CDK2 with cyclin E1; enzyme activity; inhibitor; ADP detection): > 10 µM
